Measurements taken from ChEMBL document CHEMBL1125046, “Beta-lactam analogues of oxotremorine. 3- and 4-methyl-substituted 2-azetidinones” (J Med Chem, 1990).

Tests used:
Cavia porcellus [1] = organism: Cavia porcellus; test: In vitro muscarinic activity against guinea pig ileum was determined; type: functional
Method in brief: (§1)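 Isolated ileum contractions recorded isotonically at 1 g tension with a displacement transducer. Cumulative concentration-response curves built by raising agonist concentration stepwise by a factor of 2.15. Maximal response expressed as a percentage of the carbachol maximum.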

Cavia porcellus [2] = organism: Cavia porcellus; test: Maximal contractile response as a percentage of that elicited by carbachol.; type: functional; method in brief: as §1
[3] = molecular target: Muscarinic acetylcholine receptor; test: In vitro inhibition of binding of (-)-[3H]-NMS to Muscarinic acetylcholine receptor of rat cerebral cortex was determined; type: tissue-based
Method in brief: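 Rat cerebral cortex (male Sprague-Dawley, 200–300 g) homogenised in 50 mM Na-K phosphate buffer, pH 7.4, then centrifuged and resuspended at 10 mg wet tissue/mL. Competition with 0.3 nM (–)-[3H]NMS for 30 min at 30 °C, followed by filtration. Nonspecific binding defined with 10 μM atropine. IC50 from a one-site nonlinear fit, converted to Ki by Cheng-Prusoff using NMS Kd 0.076 nM. Three experiments, each in triplicate.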

[4] = molecular target: Muscarinic acetylcholine receptor; test: Dissociation constant of the drug-Muscarinic acetylcholine receptor complex.; type: protein assay, Cavia porcellus

## CC1CN(CC#CCN2CCCC2)C1=O (configuration not stated)
Cavia porcellus [1]
  EC50: 24000 nM
Cavia porcellus [2]
  Emax: 23
[3]
  Ki: 5600 nM

## CC1CCN(CC#CCN2CCCC2)C1=O (configuration not stated)
Cavia porcellus [1]
  EC50: 500 nM
Cavia porcellus [2]
  Emax: 100
[3]
  Ki: 1200 nM
[4]
  Kd: 11500 nM

## CC1CCC(=O)N1CC#CCN1CCCC1 (configuration not stated)
Cavia porcellus [2]
  Emax: 0
[3]
  Ki: 56 nM
[4]
  Kd: 93 nM

## CC1CC(=O)N1CC#CC[N+](C)(C)C (configuration not stated)
Cavia porcellus [1]
  EC50: 55000 nM
Cavia porcellus [2]
  Emax: 97
[3]
  Ki: 19600 nM

## CC1CCC(=O)N1CC#CC[N+](C)(C)C (configuration not stated)
Cavia porcellus [1]
  EC50: 180 nM
Cavia porcellus [2]
  Emax: 100
[3]
  Ki: 610 nM
[4]
  Kd: 1700 nM

## O=C1CCN1CC#CCN1CCCC1
Cavia porcellus [1]
  EC50: 290 nM
Cavia porcellus [2]
  Emax: 100
[3]
  Ki: 940 nM

## CC1CC(=O)N1CC#CCN1CCCC1 (configuration not stated)
Cavia porcellus [2]
  Emax: 0
[3]
  Ki: 990 nM
[4]
  Kd: 1700 nM

## CC1CCC(=O)N1CC#CCN(C)C (configuration not stated)
Cavia porcellus [1]
  EC50: 910 nM
Cavia porcellus [2]
  Emax: 102
[3]
  Ki: 2200 nM
[4]
  Kd: 4300 nM

## CC1CC(=O)N1CC#CCN(C)C (configuration not stated)
Cavia porcellus [1]
  EC50: 88000 nM
Cavia porcellus [2]
  Emax: 95
[3]
  Ki: 43000 nM

## O=C1CCCN1CC#CCN1CCCC1 [OXOTREMORINE]
Cavia porcellus [1]
  EC50: 35 nM
Cavia porcellus [2]
  Emax: 100
[3]
  Ki: 830 nM
[4]
  Kd: 930 nM

## CC1CC(=O)N(CC#CCN2CCCC2)C1 (configuration not stated)
Cavia porcellus [2]
  Emax: 0
[3]
  Ki: 5000 nM
[4]
  Kd: 10000 nM
